This passage reports Activity and Ratio Ki results from ChEMBL document CHEMBL1649343, “Pulicatins A-E, neuroactive thiazoline metabolites from cone snail-associated bacteria” (J Nat Prod, 2010).

Assay [1] deals with 5-hydroxytryptamine receptor 2B (Mus musculus) (UniProt Q02152). Put plainly: Increase of 5HT2B receptor-mediated KCL-induced intracellular calcium influx in mouse DRG neurons at 20 ug/ml. The format is functional, cell-based. An outline of the steps: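 Dorsal root ganglia cells from the cervical and lumbar regions of mice were loaded with Fura-2 AM and imaged individually by fluorescence microscopy at 20 to 25 °C. After baseline, cells were given 25 mM KCl and washed. After return to baseline, compound was applied at 20 µg/mL, then replaced with 25 mM KCl while intracellular Ca2+ was monitored.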
For orientation: Calcium flux is commonly read through the fluorescence of an indicator in the cells.

Assay [2] deals with Histamine H1 receptor (Homo sapiens) (UniProt P35367). As to the kind of experiment: Binding affinity to human histamine H1 receptor by radioligand displacement assay.
Assay [3] addresses Kappa-type opioid receptor (Homo sapiens) (UniProt P41145). Put plainly: Binding affinity to human kappa opioid receptor by radioligand displacement assay.
Assay [4] is filed under the species Homo sapiens. Put plainly: Selectivity ratio of Ki for human 5HT7 receptor to Ki for human 5HT2B receptor.
The species named for assay [5] is Homo sapiens. Put plainly: Selectivity ratio of Ki for human 5HT1B receptor to Ki for human 5HT2B receptor.
The species entered for assay [6] is Homo sapiens. As to the kind of experiment: Selectivity ratio of Ki for human 5HT1D receptor to Ki for human 5HT2B receptor.
In assay [7] the target is T1, 5-hydroxytryptamine receptor 3A (Homo sapiens) (UniProt P46098).
T1 sequence (whole entry): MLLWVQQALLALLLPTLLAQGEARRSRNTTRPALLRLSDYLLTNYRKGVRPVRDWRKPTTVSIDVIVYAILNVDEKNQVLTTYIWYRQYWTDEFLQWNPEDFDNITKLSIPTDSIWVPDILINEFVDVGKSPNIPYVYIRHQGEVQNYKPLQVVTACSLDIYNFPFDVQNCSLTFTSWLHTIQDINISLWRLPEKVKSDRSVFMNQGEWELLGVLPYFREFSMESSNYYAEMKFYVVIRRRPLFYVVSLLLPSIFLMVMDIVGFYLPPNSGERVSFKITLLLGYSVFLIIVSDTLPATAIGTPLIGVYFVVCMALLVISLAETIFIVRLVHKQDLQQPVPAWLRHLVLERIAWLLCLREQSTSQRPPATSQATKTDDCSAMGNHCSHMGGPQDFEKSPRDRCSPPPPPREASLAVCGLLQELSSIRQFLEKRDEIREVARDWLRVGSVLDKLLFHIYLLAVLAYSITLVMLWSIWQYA
As to the kind of experiment: Binding affinity to human 5HT3 receptor at 10 uM by radioligand displacement assay. In outline: (§1)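 Primary screen run by the PDSP/NIMH across a 46-target panel. Each compound was tested at a final concentration of 10 µM by radioligand displacement, and initial hits were obtained from this screen.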
In general terms: Loss of bound radioactivity is the signal in a displacement assay; it reports binding, not function.

For assay [8], the target named is 5-hydroxytryptamine receptor 6 (Homo sapiens) (UniProt P50406). Put plainly: Binding affinity to human 5HT6 receptor at 10 uM by radioligand displacement assay. An outline of the steps:
as §1

Assay [9] deals with T2, 5-hydroxytryptamine receptor 2C (Homo sapiens) (UniProt P28335).
T2 sequence (whole entry): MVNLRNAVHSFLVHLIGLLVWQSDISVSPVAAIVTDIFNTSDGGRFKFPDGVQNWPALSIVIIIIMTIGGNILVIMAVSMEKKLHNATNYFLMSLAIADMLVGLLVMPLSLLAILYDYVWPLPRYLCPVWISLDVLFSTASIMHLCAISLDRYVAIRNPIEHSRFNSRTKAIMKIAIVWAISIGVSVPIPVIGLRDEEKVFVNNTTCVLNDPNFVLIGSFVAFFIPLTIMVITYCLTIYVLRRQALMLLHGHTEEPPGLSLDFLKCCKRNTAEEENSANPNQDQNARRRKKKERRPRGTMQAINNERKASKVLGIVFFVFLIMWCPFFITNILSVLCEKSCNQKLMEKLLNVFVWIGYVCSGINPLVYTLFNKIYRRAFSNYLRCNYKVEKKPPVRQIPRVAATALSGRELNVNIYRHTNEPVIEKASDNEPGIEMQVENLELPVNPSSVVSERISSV
As to the kind of experiment: Binding affinity to human 5HT2C receptor at 10 uM by radioligand displacement assay. In outline: as §1

The species entered for assay [10] is Homo sapiens. As to the kind of experiment: Selectivity ratio of Ki for human 5HT4 receptor to Ki for human 5HT2B receptor.
For assay [11], the species on record is Homo sapiens. As to the kind of experiment: Selectivity ratio of Ki for human 5HT1E receptor to Ki for human 5HT2B receptor.
The species entered for assay [12] is Homo sapiens. Put plainly: Selectivity ratio of Ki for human 5HT2A receptor to Ki for human 5HT2B receptor.
The target in assay [13] is 5-hydroxytryptamine receptor 4 (Homo sapiens) (UniProt Q13639). As to the kind of experiment: Binding affinity to human 5HT4 receptor at 10 uM by radioligand displacement assay. In outline: as §1
Assay [14] addresses T3, 5-hydroxytryptamine receptor 1A (Homo sapiens) (UniProt P08908).
T3 sequence (whole entry): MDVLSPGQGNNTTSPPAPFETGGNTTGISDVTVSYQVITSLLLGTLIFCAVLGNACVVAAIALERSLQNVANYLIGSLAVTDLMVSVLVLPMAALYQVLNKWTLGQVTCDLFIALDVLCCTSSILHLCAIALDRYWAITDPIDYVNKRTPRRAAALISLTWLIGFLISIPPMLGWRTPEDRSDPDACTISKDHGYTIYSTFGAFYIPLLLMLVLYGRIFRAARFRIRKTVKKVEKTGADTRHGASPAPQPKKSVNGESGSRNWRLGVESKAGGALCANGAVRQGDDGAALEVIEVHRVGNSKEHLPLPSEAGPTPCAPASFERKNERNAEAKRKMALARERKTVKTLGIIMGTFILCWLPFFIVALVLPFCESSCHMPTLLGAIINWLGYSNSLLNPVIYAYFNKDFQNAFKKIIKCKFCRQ
Put plainly: Binding affinity to human 5HT1A receptor at 10 uM by radioligand displacement assay. An outline of the steps: as §1

The species named for assay [15] is Homo sapiens. Put plainly: Selectivity ratio of Ki for human 5HT3 receptor to Ki for human 5HT2B receptor.
The target of assay [16] is 5-hydroxytryptamine receptor 7 (Homo sapiens) (UniProt P34969). As to the kind of experiment: Binding affinity to human 5HT7 receptor at 10 uM by radioligand displacement assay. An outline of the steps: as §1
Assay [17] has as its target 5-hydroxytryptamine receptor 5A (Homo sapiens) (UniProt P47898). As to the kind of experiment: Binding affinity to human 5HT5A receptor at 10 uM by radioligand displacement assay. An outline of the steps: as §1
The target in assay [18] is 5-hydroxytryptamine receptor 1E (Homo sapiens) (UniProt P28566). As to the kind of experiment: Binding affinity to human 5HT1E receptor at 10 uM by radioligand displacement assay. In outline: as §1
Assay [19] is filed under the species Homo sapiens. Put plainly: Selectivity ratio of Ki for human 5HT5A receptor to Ki for human 5HT2B receptor.
Assay [20] deals with 5-hydroxytryptamine receptor 1D (Homo sapiens) (UniProt P28221). Put plainly: Binding affinity to human 5HT1D receptor at 10 uM by radioligand displacement assay. In outline:
as §1

Assay [21] deals with 5-hydroxytryptamine receptor 1B (Homo sapiens) (UniProt P28222). Put plainly: Binding affinity to human 5HT1B receptor at 10 uM by radioligand displacement assay. An outline of the steps: as §1
The species entered for assay [22] is Homo sapiens. Put plainly: Selectivity ratio of Ki for human 5HT1A receptor to Ki for human 5HT2B receptor.
Assay [23] is filed under the species Homo sapiens. Put plainly: Selectivity ratio of Ki for human 5HT2C receptor to Ki for human 5HT2B receptor.
The target in assay [24] is 5-hydroxytryptamine receptor 2A (Homo sapiens) (UniProt P28223). As to the kind of experiment: Binding affinity to human 5HT2A receptor at 10 uM by radioligand displacement assay. In outline:
as §1

The species entered for assay [25] is Homo sapiens. Put plainly: Selectivity ratio of Ki for human 5HT6 receptor to Ki for human 5HT2B receptor.

Calls of active or inactive are those of the source. The rule behind the calls is not given here.

5-hydroxytryptamine receptor 2B (Mus musculus), sequence (Q02152 whole entry): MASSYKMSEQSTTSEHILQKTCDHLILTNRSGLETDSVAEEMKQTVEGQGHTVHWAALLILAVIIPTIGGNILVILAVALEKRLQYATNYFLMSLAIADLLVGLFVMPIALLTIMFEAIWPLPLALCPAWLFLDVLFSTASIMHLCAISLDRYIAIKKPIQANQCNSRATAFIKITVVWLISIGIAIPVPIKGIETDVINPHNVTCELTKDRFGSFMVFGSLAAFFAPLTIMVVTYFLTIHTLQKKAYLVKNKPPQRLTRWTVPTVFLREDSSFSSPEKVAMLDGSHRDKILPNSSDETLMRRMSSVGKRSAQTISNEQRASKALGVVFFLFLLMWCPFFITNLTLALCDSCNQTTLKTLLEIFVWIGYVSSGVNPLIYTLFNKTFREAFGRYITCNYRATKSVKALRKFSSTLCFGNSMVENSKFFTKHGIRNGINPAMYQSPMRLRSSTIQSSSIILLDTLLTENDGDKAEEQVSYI
Histamine H1 receptor (Homo sapiens), sequence (P35367 whole entry): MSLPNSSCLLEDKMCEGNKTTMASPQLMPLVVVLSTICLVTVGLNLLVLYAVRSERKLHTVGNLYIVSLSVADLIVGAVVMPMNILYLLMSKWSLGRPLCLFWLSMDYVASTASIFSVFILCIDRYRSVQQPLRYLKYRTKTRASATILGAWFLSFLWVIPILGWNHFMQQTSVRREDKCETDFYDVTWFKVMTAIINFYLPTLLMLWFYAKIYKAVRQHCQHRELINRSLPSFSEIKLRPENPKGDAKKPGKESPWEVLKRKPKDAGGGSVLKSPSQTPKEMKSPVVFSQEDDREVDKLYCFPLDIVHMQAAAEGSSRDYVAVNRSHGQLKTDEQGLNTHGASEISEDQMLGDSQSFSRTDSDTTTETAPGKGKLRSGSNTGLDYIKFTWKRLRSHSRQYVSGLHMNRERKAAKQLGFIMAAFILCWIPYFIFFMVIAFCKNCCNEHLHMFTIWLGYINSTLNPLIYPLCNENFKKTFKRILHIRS
5-hydroxytryptamine receptor 1E (Homo sapiens), sequence (P28566 whole entry): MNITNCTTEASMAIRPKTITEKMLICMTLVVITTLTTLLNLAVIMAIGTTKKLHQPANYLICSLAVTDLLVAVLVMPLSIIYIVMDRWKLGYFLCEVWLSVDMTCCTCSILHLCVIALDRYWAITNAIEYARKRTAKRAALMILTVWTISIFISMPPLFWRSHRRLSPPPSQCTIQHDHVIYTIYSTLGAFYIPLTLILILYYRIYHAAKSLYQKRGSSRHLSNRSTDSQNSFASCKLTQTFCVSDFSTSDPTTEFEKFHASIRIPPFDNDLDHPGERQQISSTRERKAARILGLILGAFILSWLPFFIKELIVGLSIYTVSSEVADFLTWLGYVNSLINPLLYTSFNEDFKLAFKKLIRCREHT
5-hydroxytryptamine receptor 5A (Homo sapiens), sequence (P47898 whole entry): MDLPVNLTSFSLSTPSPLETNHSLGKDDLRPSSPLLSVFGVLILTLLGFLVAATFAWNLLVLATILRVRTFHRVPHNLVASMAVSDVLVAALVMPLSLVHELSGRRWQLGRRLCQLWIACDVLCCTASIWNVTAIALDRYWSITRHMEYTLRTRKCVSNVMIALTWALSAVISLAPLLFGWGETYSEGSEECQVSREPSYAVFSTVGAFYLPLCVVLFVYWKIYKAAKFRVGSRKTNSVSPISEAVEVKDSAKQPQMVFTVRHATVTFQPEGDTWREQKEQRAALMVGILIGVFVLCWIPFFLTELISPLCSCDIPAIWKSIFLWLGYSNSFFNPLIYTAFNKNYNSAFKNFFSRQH
5-hydroxytryptamine receptor 1B (Homo sapiens), sequence (P28222 whole entry): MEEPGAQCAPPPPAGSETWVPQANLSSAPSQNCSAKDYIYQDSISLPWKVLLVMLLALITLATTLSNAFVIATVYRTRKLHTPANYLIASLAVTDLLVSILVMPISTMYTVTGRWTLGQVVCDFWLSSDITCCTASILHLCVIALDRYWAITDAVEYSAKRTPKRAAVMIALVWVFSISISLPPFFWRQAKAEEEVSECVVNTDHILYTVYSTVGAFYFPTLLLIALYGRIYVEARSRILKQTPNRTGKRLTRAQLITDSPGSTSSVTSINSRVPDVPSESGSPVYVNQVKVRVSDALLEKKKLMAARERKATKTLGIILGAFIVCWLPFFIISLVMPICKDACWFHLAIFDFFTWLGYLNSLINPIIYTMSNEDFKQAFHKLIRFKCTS
5-hydroxytryptamine receptor 7 (Homo sapiens), sequence (P34969 whole entry): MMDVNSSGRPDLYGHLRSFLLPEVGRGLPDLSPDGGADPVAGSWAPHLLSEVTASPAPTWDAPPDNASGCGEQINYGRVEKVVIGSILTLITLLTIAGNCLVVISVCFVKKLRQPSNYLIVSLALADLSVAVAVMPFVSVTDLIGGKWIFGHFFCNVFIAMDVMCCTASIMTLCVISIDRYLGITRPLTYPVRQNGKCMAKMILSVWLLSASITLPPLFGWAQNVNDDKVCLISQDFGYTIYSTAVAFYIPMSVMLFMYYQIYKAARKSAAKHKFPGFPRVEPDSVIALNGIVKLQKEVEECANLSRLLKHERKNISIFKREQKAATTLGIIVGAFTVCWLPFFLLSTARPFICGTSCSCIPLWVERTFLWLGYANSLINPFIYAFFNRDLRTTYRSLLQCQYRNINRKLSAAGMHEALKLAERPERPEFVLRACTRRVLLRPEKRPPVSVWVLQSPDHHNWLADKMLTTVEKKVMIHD
5-hydroxytryptamine receptor 1D (Homo sapiens), sequence (P28221 whole entry): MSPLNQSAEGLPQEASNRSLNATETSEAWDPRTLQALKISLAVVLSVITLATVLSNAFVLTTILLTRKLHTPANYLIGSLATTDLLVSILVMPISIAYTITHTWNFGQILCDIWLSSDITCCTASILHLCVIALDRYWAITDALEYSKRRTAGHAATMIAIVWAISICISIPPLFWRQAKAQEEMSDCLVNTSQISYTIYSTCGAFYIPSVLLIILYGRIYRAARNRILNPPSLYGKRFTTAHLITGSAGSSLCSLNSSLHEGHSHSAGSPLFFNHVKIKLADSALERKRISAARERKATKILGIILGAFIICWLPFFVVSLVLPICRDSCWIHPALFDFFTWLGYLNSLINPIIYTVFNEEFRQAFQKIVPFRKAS
5-hydroxytryptamine receptor 2A (Homo sapiens), sequence (P28223 whole entry): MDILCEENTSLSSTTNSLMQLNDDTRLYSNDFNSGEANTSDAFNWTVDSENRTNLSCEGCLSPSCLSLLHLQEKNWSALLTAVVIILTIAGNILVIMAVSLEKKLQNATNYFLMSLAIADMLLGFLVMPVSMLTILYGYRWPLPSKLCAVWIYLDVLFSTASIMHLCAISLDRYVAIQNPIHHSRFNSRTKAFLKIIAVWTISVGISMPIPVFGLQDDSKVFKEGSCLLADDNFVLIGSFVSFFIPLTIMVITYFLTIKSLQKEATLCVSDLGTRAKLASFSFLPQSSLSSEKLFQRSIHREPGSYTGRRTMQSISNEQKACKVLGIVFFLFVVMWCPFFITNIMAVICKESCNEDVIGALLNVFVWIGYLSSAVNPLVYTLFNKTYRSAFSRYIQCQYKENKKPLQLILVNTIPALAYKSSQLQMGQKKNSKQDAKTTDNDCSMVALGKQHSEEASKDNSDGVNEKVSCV
Kappa-type opioid receptor (Homo sapiens), sequence (P41145 whole entry): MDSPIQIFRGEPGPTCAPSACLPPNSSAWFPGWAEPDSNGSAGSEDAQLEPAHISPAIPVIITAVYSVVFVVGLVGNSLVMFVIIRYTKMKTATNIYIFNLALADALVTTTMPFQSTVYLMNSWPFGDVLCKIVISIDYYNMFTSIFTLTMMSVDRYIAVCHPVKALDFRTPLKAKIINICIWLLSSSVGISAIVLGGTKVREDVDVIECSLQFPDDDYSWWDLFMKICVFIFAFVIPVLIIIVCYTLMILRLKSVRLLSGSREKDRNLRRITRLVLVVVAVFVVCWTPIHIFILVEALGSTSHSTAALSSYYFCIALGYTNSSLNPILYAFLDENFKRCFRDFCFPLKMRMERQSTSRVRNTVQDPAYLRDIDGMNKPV
5-hydroxytryptamine receptor 6 (Homo sapiens), sequence (P50406 whole entry): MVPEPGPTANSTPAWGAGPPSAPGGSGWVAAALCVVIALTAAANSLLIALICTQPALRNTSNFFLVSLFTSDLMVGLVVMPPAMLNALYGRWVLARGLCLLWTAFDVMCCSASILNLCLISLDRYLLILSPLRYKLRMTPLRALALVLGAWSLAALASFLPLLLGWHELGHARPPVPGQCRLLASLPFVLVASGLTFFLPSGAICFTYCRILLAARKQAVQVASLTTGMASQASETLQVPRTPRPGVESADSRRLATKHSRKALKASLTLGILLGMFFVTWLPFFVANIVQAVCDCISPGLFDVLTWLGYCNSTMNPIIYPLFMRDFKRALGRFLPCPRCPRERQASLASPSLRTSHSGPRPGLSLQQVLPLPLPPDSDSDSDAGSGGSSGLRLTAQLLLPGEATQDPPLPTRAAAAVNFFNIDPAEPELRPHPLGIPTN
5-hydroxytryptamine receptor 4 (Homo sapiens), sequence (Q13639 whole entry): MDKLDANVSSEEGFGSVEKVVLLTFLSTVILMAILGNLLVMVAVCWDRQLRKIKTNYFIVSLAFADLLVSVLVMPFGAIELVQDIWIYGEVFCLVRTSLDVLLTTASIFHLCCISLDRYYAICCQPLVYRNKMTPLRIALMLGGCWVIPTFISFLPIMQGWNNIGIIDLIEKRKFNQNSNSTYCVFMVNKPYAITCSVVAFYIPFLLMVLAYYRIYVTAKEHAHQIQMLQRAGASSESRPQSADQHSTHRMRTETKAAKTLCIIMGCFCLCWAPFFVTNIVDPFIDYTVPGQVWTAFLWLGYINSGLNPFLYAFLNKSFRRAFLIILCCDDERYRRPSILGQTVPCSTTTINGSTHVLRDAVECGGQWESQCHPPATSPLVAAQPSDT

Regarding `OC[C@@H]1CSC(c2ccccc2O)=N1`, the outcome in assay [1] was Active.
As for `NC(=O)C1CSC(c2ccccc2O)=N1` (stereo not drawn), in assay [1], the result was Active. Moreover, the Activity amounted to 678 nM in assay [2] and 3.71 µM in [3].
In turn, `NC(=O)c1csc(-c2ccccc2O)n1` yielded an Activity in [2] of 517 nM.
On to `C[C@@H]1SC(c2ccccc2O)=N[C@@H]1CO`, for which the Ratio Ki in assay [4], in [5], in assay [6], in [10], in assay [11] and in [12] was 20 throughout. For the same compound, the Ratio Ki in assay [15], in assay [19], in [22], in assay [23] and in [25] was 20 throughout. Further, the result in assay [1], in assay [7], in assay [8], in assay [9], in assay [13] and in assay [14] was inactive. Besides, the result in [16], in assay [17], in [18], in assay [20], in assay [21] and in [24] was inactive.
